Assay results: ChEMBL document CHEMBL3351269, “Phenylimidazoles as potent and selective inhibitors of coagulation factor XIa with in vivo antithrombotic activity” (J Med Chem, 2014)

Experiments:
[1] = Inhibition of rabbit plasma kallikrein using H-D-Pro-Phe-Arg-pNA as substrate; assay type: cell-free, Oryctolagus cuniculus
Coagulation factor XII = molecular target: T1, Coagulation factor XII (Homo sapiens, UniProt P00748); test: Inhibition of human coagulation factor 12a using H-(D)-CHT-Gly-Arg-pNA as substrate by spectrophotometric analysis
T1 sequence (P00748 whole entry): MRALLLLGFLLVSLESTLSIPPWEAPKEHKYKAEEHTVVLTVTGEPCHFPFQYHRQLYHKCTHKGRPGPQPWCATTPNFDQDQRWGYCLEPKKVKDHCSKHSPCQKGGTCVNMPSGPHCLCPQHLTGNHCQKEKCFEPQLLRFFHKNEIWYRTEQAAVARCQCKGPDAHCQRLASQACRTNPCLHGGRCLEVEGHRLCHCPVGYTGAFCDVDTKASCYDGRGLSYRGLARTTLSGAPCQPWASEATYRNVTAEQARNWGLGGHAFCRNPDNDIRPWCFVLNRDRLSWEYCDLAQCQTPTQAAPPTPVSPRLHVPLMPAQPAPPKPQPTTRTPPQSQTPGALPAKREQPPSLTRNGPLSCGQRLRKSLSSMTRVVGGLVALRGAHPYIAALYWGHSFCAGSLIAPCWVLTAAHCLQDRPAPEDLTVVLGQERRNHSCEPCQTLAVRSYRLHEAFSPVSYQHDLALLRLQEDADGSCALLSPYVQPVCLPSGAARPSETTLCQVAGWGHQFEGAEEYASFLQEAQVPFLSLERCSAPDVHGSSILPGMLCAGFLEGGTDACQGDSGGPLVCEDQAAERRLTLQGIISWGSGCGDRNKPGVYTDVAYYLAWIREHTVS
In short: (§1)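 Purified human enzymes; reaction started by adding enzyme to substrate with or without inhibitor, excess substrate and inhibitor over enzyme, 1% DMSO, room temperature, 10–120 min. pNA read at 405 nm. FXIa, FXIIa and chymotrypsin in HEPES pH 7.4 with NaCl, KCl and PEG; FXa and kallikrein in phosphate pH 7.5; FVIIa in HEPES with CaCl2. IC50 from duplicates over 8–11 concentrations, converted to Ki assuming competitive inhibition.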

Coagulation factor XI [2] = molecular target: T2, Coagulation factor XI (Homo sapiens, UniProt P03951); test: Inhibition of human coagulation factor 11a using p-nitroaniline as substrate assessed as substrate hydrolysis at 37 degC by spectrophotometrically
T2 sequence (P03951 19-387 limits assumed): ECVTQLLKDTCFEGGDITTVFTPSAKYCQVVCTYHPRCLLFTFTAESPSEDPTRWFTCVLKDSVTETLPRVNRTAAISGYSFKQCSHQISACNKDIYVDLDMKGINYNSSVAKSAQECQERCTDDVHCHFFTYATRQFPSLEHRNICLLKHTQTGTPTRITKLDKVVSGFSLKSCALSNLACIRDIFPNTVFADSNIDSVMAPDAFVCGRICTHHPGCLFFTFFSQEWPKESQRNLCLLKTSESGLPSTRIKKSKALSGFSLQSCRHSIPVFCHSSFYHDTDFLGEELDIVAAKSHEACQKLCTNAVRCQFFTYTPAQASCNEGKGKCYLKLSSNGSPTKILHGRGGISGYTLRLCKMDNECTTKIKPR
T2 sequence (P03951 388-625 limits assumed): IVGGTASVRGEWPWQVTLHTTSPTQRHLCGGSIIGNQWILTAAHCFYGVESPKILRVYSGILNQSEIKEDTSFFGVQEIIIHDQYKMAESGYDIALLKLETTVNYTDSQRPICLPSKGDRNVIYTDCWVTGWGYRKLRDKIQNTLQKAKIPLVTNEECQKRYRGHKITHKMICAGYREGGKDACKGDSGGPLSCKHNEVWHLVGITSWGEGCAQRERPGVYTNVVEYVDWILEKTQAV
In short: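 Purified human FXIa in 50 mM HEPES pH 7.4, 145 mM NaCl, 5 mM KCl, 0.1% PEG 8000, run at 37 °C, 1% DMSO final. Enzyme added last to substrate ± inhibitor, with substrate and inhibitor in excess. pNA release read at 405 nm. IC50 from duplicate 8–11-point series, converted to Ki assuming competitive inhibition, Ki = IC50/(1+[S]/Km).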

[3] = Inhibition of human coagulation chymotrypsin using MeO-Suc-Arg-Pro-Tyr-pNA as substrate by spectrophotometric analysis; in short: as §1
[4] = Anticoagulant activity in rabbit plasma assessed as concentration required to 2 fold prolong clotting time by aPTT assay; assay type: functional, Oryctolagus cuniculus
[5] = Cmax in rabbit plasma at 0.5 mg/kg, iv; assay type: ADME, organism-based, Oryctolagus cuniculus; set-up: dose 0.5 mg/kg, route intravenous
In short: (§2)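 Single iv dose of 0.5 mg/kg in rabbits; concentrations measured in rabbit plasma.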

Coagulation factor XI [6] = molecular target: T2, Coagulation factor XI; test: Inhibition of human coagulation factor 11a using p-nitroaniline as substrate assessed as substrate hydrolysis by spectrophotometrically; in short: as §1
[7] = Plasma protein binding in rabbit at 0.5 mg/kg, iv; assay type: ADME, organism-based, Oryctolagus cuniculus; set-up: dose 0.5 mg/kg, route intravenous; details: read-out: PPB (converted)
Coagulation factor X = Coagulation factor X (Homo sapiens, UniProt P00742); test: Inhibition of human coagulation factor 10a using N-benzoyl-Ile-Glu-(OH, OMe)-Gly-Arg-pNA as substrate by spectrophotometric analysis; in short: as §1
Sequence of Coagulation factor X (P00742 41-179 limits assumed): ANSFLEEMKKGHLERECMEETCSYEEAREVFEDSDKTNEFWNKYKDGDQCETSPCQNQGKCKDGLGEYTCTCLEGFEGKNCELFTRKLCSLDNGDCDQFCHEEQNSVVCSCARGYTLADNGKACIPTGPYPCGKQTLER
Sequence of Coagulation factor X (P00742 235-488 limits assumed): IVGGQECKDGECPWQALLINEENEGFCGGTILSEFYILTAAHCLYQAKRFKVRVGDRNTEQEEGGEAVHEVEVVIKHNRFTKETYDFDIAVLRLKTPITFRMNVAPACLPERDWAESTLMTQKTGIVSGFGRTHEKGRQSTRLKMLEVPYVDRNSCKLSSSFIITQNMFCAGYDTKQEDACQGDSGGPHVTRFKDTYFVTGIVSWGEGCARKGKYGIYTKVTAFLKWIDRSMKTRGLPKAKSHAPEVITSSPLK

Coagulation factor VII = molecular target: T3, Coagulation factor VII (Homo sapiens, UniProt P08709); test: Inhibition of human coagulation factor 7a using H-(D)-Ile-Pro-Arg-pNA as substrate by spectrophotometric analysis; in short: as §1
T3 sequence (P08709 whole entry): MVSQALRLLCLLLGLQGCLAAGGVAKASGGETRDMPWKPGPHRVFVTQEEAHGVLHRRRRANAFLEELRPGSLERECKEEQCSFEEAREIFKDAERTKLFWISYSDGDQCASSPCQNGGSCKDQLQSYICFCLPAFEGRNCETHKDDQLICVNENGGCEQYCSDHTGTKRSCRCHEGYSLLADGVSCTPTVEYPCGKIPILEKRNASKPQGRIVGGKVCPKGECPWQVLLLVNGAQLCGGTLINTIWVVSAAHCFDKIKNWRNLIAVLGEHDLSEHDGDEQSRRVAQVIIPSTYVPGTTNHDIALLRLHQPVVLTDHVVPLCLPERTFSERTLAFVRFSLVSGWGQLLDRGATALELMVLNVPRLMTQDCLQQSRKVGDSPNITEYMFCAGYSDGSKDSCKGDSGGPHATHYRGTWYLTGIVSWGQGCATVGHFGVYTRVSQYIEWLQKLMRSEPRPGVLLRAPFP

Plasma kallikrein = Plasma kallikrein (Homo sapiens, UniProt P03952); test: Inhibition of human plasma kallikrein using H-D-Pro-Phe-Arg-pNA as substrate; in short: as §1
Sequence of Plasma kallikrein (P03952 20-390 limits assumed): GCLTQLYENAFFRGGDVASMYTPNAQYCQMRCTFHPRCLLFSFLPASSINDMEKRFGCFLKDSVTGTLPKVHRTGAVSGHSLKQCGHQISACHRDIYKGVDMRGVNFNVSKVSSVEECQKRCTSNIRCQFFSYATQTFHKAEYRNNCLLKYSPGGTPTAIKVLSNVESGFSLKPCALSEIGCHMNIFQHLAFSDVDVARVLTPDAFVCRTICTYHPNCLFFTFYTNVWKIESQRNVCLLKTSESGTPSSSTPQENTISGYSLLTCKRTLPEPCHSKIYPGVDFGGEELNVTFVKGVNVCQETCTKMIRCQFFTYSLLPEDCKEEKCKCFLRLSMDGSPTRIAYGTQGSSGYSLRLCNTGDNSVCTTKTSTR
Sequence of Plasma kallikrein (P03952 391-638 limits assumed): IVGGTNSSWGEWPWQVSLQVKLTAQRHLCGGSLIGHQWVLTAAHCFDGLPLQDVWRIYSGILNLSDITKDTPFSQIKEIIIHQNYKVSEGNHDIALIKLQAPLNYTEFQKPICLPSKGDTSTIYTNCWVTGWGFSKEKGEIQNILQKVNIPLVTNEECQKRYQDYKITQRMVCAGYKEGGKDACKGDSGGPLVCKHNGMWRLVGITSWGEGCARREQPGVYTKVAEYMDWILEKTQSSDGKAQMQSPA

[8] = Anticoagulant activity in healthy human plasma assessed as concentration required to 2 fold prolong clotting time by aPTT assay; assay type: functional
In short: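 Citrated human plasma from healthy volunteers (one-tenth volume 0.11 M buffered citrate; spun 2000g, 10 min, kept on ice). Inhibitor from 10 mM DMSO stock, diluted in plasma, up to seven concentrations. aPTT with Alexin: plasma warmed 1 min at 37 °C, reagent added, CaCl2 2 min later. Duplicates, as ratio to baseline. EC2x by linear interpolation, as total plasma concentration.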

Oryctolagus cuniculus = test: Clearance in rabbit plasma at 0.5 mg/kg, iv; assay type: ADME, organism-based; set-up: dose 0.5 mg/kg, route intravenous; details: in vivo; in short: as §2
Plasma = test: Anticoagulant activity in healthy human plasma assessed as prothrombin time by PT assay; assay type: functional
In short: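 Citrated healthy-volunteer plasma spiked with inhibitor (10 mM DMSO stock diluted in plasma, up to seven concentrations). PT with Thromboplastin C-Plus: plasma warmed 3 min at 37 °C before reagent was added. Duplicates, as mean ratio to baseline control. Concentration that doubles clotting time by linear interpolation, as total plasma concentration.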

[9] = Mean residence time in rabbit plasma at 0.5 mg/kg, iv; assay type: ADME, organism-based, Oryctolagus cuniculus; set-up: dose 0.5 mg/kg, route intravenous; in short: as §2
Coagulation factor IX = Coagulation factor IX (Homo sapiens, UniProt P00740); test: Inhibition of human coagulation factor 9a by spectrophotometric analysis
Sequence of Coagulation factor IX (P00740 47-191 limits assumed): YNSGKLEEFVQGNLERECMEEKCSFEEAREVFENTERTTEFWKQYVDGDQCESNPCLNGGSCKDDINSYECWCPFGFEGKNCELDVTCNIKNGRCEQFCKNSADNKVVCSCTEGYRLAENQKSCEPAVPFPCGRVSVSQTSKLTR
Sequence of Coagulation factor IX (P00740 227-461 limits assumed): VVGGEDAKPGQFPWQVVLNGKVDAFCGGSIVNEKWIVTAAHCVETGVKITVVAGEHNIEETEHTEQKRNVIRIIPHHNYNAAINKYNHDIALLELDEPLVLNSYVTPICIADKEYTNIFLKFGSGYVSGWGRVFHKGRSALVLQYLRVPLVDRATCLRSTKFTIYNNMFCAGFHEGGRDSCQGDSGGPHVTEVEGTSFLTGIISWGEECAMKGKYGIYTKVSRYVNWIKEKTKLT
In short: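 Purified human factor IXa; buffer 50 mM Tris pH 7.4, 100 mM NaCl, 5 mM CaCl2, 0.5% PEG 8000, 2% DMSO; room temperature. Reaction started with enzyme added to substrate ± inhibitor, in excess substrate and inhibitor, for 10–120 min. Rate read as pNA A405 or AMC fluorescence. Duplicate IC50s from 8–11 concentrations; Ki = IC50/(1+[S]/Km), assuming competitive inhibition.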

Q: With `NC[C@H]1CC[C@H](C(=O)N[C@@H](Cc2ccccc2)c2nc(-c3ccc4c(N)n[nH]c4c3)c(Cl)[nH]2)CC1.O=C(O)C(F)(F)F` as the compound, how does the Ki [1] read?
A: The Ki was 0.021 µM.

Q: And the Ki (Coagulation factor XII)?
A: Its Ki is 9.22 µM.

Q: What about the Ki (Coagulation factor XI [2]) of the same compound?
A: Its Ki is 0.0008 µM.

Q: What about the Ki [3] of the same compound?
A: The Ki was over 20.8 µM.

Q: What about the 2aPTT [4] of the same compound?
A: The 2aPTT was 2 µM.

Q: What about the Cmax [5] of the same compound?
A: The Cmax was 2470 nM.

Q: What about the Ki (Coagulation factor XI [6]) of the same compound?
A: The Ki was 0.0003 µM.

Q: What about the fraction unbound [7] of the same compound?
A: The fraction unbound was 0.15.

Q: What about the Ki (Coagulation factor X) of the same compound?
A: The Ki was 6.39 µM.

Q: What about the Ki (Coagulation factor VII) of the same compound?
A: Its Ki is 4.22 µM.

Q: And the Ki (Plasma kallikrein)?
A: Its Ki is 0.005 µM.

Q: And the 2aPTT [8]?
A: The 2aPTT was 1 µM.

Q: And the clearance (Oryctolagus cuniculus)?
A: The clearance was 20 mL/min/kg.

Q: What about the 2PT (Plasma) of the same compound?
A: The 2PT was over 40 µM.

Q: What about the MRT [9] of the same compound?
A: Its MRT is 36 min.

Q: And the Ki (Coagulation factor IX)?
A: Its Ki is over 34.9 µM.
